UPR XBP1 act – activators of adaptive arm of unfolded protein response (XBP1); 0.33% of 330,000 active; CHO-XBP1 luciferase reporter, IRE1-XBP1 UPR activation, luminescence; percent of tunicamycin response, DMSO as zero; activation, % at 20 µM;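 active = versus positive control, 20 µM dose yields 30% or more activation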
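Assay system: CHO-XBP1 luciferase reporter cells; Schedule: 6 h treatment, 37 °C; Detection: glow luminescence from Steady-Glo reagent; Benchmarks: high control tunicamycin 10 µg/mL final, low control DMSO vehicle only.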
TMEM16A act – activators or potentiators of mouse TMEM16A chloride channel | Q8BHY3 | HEK293 TMEM16A/YFP-H148Q/I152L, iodide quench fluorescence; active compounds read low | 0.3% of 340,000 active | B-score at 10 µM;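 active = fluorescence-ratio B-score plate-corrected deviation score at least 3 library SD below zero, with starting fluorescence score within 5 deviations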;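 note: channel opened by trigger with iodide after compound preincubation; score built on the fluorescence ratio of max minus min over baseline; more negative score means more quench and so TMEM16A activation or potentiation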
CHOP UPR activ – activators of apoptotic arm of unfolded protein response (CHOP). 0.34% of 330,000 active. activation, % at 10 µM. AID 449763. CHO-CHOP luciferase reporter, UPR activation, luminescence; percent of tunicamycin response over DMSO baseline;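 active = at 10 µM dose, activation of 40% or more, normalized to positive control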
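measured by = luciferase luminescence | assay system = CHO-CHOP cells, stable luciferase reporter of PERK-eIF2a-CHOP signalling | amount = 500 reporter cells seeded per well | timing = 6 h compound exposure at 37 °C after overnight seeding | controls = positive tunicamycin 10 µg/mL, negative DMSO alone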
TMEM16A inh – mouse TMEM16A channel inhibition, primary screen. AID 588511. Q8BHY3. HEK293 TMEM16A/YFP iodide influx fluorescence, ionomycin. normalized B-score (activity score, 25-100; higher = stronger inhibition) at 10 µM. 1.2% of 310,000 active;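 active = ratio plate-corrected score three or more library SD toward inhibition, starting fluorescence score within five deviations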;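 note: score derived from kinetic fluorescence span divided by baseline fluorescence per well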
CHOP inhibitor – CHOP inhibition in unfolded protein response; CHO-K1 CHOP-promoter luciferase, tunicamycin-induced, 15-18 h; AID 2732; 3.8% of 220,000 active; inhibition, % at 10 µM;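 active = compounds that reduced the stress-induced luciferase reporter signal by more than about 70% of percent inhibition, limit read from the data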
Hep lipid drop – hepatic lipid droplet formation modulation; 0.4% of 240,000 active; AML12 mouse hepatocytes, oleate lipid droplets, BODIPY imaging; AID 1656; inhibition, % at 6.5 µM;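 active = lipid droplet intensity inhibited by at least 50%, with more than 500 cells counted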
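Material – mouse AML12 hepatocyte cell line, fixed after treatment · Compound dosing – one dose, 6.5 µM compound · Times – compound with oleate, overnight · Measured by – Image-based BODIPY and DAPI two-channel analysis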
Hits are given with their value. Shown are actives, neighbours in structure and some others; about 4.2% of the full set was active somewhere.

For Oc1ccc(N=Nc2ccc3c(c2)OCO3)c2ccccc12 the results were UPR XBP1 act inactive, CHOP UPR activ 65.9, TMEM16A inh inactive, CHOP inhibitor 100.8 and Hep lipid drop inactive.
CCN(CC)C(=O)CCCc1c[nH]c2ccccc12 was read as UPR XBP1 act inactive, TMEM16A act inactive, CHOP UPR activ inactive, TMEM16A inh inactive, CHOP inhibitor inactive and Hep lipid drop inactive.
For CCc1cc2c(COC(=O)c3c(C)noc3C)cc(=O)oc2cc1O the results were UPR XBP1 act inactive, TMEM16A act inactive, CHOP UPR activ inactive, TMEM16A inh inactive, CHOP inhibitor 95 and Hep lipid drop inactive.
CC(C)(C)c1ccc(-c2nnc(SCC(=O)c3ccc4c(c3)OCCO4)o2)cc1 was read as UPR XBP1 act inactive, TMEM16A act inactive, CHOP UPR activ inactive, TMEM16A inh 100 and CHOP inhibitor inactive.
For O=C(NCc1cccnc1)/C(=C/c1ccc(-c2cccc(C(F)(F)F)c2)o1)NC(=O)c1ccccc1 the results were UPR XBP1 act inactive, TMEM16A act inactive, CHOP UPR activ inactive, TMEM16A inh inactive and CHOP inhibitor inactive.
Screening Cc1cccc(N(CC(=O)NC2CCCCC2)C(=O)c2csnn2)c1 returned UPR XBP1 act inactive, TMEM16A act inactive, CHOP UPR activ inactive, TMEM16A inh inactive and Hep lipid drop inactive.
Screening COc1ccc(OC)c(NC(=O)Cc2coc3ccc(C)cc23)c1 returned UPR XBP1 act inactive, TMEM16A act inactive, CHOP UPR activ inactive, TMEM16A inh inactive, CHOP inhibitor inactive and Hep lipid drop inactive.
Cc1cc(NC(=O)C(Cl)Cl)cc2c1OCO2 was read as TMEM16A act inactive.
O=C(CCCOc1ccc(Br)cc1)Nc1ccc(S(=O)(=O)N2CCOCC2)cc1 was read as UPR XBP1 act inactive, TMEM16A act inactive, CHOP UPR activ inactive and TMEM16A inh inactive.
Cc1[nH]n(-c2ccccc2)c(=S)c1C=Nc1cccc([N+](=O)[O-])c1 was read as UPR XBP1 act inactive, TMEM16A act inactive, CHOP UPR activ inactive, TMEM16A inh inactive and CHOP inhibitor 80.
Screening Cc1cccc(OCC(=O)Nc2ccc3c(c2)nc(CCN2CCN(c4ccccn4)CC2)n3C)c1 returned UPR XBP1 act inactive, TMEM16A act inactive, CHOP UPR activ inactive, TMEM16A inh 100 and Hep lipid drop inactive.
Cc1cc(Br)ccc1NC(=O)CN(C)C(=O)c1cccc(S(=O)(=O)N2CCN(C)CC2)c1 was read as TMEM16A act inactive.
For COCCNC(=O)/C(C#N)=c1\s/c(=C\c2ccccc2OC(F)F)c(=O)n1Cc1ccccc1 the results were UPR XBP1 act inactive, CHOP UPR activ inactive, TMEM16A inh inactive, CHOP inhibitor 94.6 and Hep lipid drop inactive.
`Cc1nn(Cc2ccc(F)cc2)c2sc(C(=O)Nc3nccs3)cc12` gave UPR XBP1 act inactive, TMEM16A act inactive, CHOP UPR activ inactive, TMEM16A inh inactive, CHOP inhibitor 93 and Hep lipid drop inactive.
Screening Cc1cccc(N2CCN(S(=O)(=O)c3cccc4nonc34)CC2)c1C returned UPR XBP1 act inactive, TMEM16A act inactive, CHOP UPR activ inactive, TMEM16A inh inactive, CHOP inhibitor 73 and Hep lipid drop inactive.
Screening CCn1c(-c2nn(-c3ccc(C)cc3)ccc2=O)n[nH]c1=S returned UPR XBP1 act inactive, TMEM16A act inactive, CHOP UPR activ inactive, TMEM16A inh inactive, CHOP inhibitor inactive and Hep lipid drop inactive.
